SMILES strings stand for the structures.

Holding throughout (format): cell-based
Assay [1] has as its system A549 – Homo sapiens lung carcinoma. Description: MTT cytotoxicity assay, A549. The conditions noted are these: A549, 24 h, read-out: IC50 values (μM) A549. In short, it runs like this: (§1)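 Test compound at 1 to 100 μM for 24 h. MTT (0.5 mg mL−1) added for 3 h, formazan dissolved in DMSO, absorbance read. Run in triplicate; IC50 calculated.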
For orientation: Tetrazolium dyes change colour on reduction, which living cells bring about.

The subject of assay [2] is Hep G2 – Homo sapiens hepatocellular carcinoma. Description: MTT cytotoxicity assay, HepG2. The conditions noted are these: HepG2, 24 h, read-out: IC50 values (μM) HEPG2. The procedure, abridged: as §1
The subject of assay [3] is DU145 – Homo sapiens prostrate carcinoma. The assay can be described thus: MTT cytotoxicity assay, DU145. The note with it: DU-145, 24 h, read-out: IC50 values (μM) DU145. In short, it runs like this:
as §1

Assay [4] concerns B16-F10 – Mus musculus mouse skin melanoma. The assay can be described thus: MTT cytotoxicity assay, B16-F10. The note with it: B16-F10, 24 h, read-out: IC50 values (μM) B16-F10. The procedure, abridged:
as §1

Assay [5] concerns CHO-K1 – Cricetulus griseus chinese hamster ovary cells. The assay can be described thus: MTT cytotoxicity assay, non-cancerous CHO-K1. The note with it: CHO-K1, 24 h, read-out: IC50 values (μM) CHO.

On to `Cc1ccc(NC(=O)c2ccccc2-n2c(=O)[nH]c3ccccc3c2=O)cc1` [Compound 3c, 2-(2,4-dioxo-1,2-dihydroquinazolin-3(4H)-yl)-N-(p-tolyl)benzamide], for which the IC50 (usually the point on the concentration scale where inhibition reaches its midpoint) in assay [1] is 15.2 ± 0.7 µM; in assay [2], 5.33 ± 0.12 µM; in assay [3], 11.49 ± 0.04 µM; in assay [4] it was 17.9 ± 0.17 µM.
With `O=C(Nc1ccccc1)c1ccccc1-n1c(=O)[nH]c2ccc(Cl)cc2c1=O` [Compound 3n, 2-(6-Chloro-2,4-dioxo-1,2-dihydroquinazolin-3(4H)-yl)-N-phenylbenzamide], the IC50 worked out at 14.7 ± 0.18 µM in assay [1]; 12.3 ± 0.26 µM in assay [2]; 73.9 ± 2.81 µM in assay [5]; 10.4 ± 0.13 µM in assay [3]; 14.83 ± 0.01 µM in assay [4].
`CCNC(=O)c1ccccc1-n1c(=O)[nH]c2ccccc2c1=O` [Compound 3h, 2-(2,4-Dioxo-1,2-dihydroquinazolin-3(4H)-yl)-N-ethylbenzamide]: the IC50 came to 34.8 ± 4.65 µM in assay [1]; 16.7 ± 1.72 µM in assay [2]; 94.2 ± 2.44 µM in assay [5]; 10.44 ± 0.02 µM in assay [3]; 27.1 ± 0.68 µM in assay [4].
Turning to `COc1cccc2c1C(=O)c1c(O)c3c(c(O)c1C2=O)C[C@@](O)(C(=O)CO)C[C@@H]3O[C@H]1C[C@H](N)[C@H](O)[C@H](C)O1` [Doxorubicin, doxorubicin, reference compound], the IC50 in assay [1] was determined as 0.55 ± 0.16 µM; in assay [2] it was 0.72 ± 0.012 µM; in assay [3] it was 0.363 ± 0.01 µM; in assay [4] it was 0.7 ± 0.56 µM.
Taken in the same sequence, the figures for `CCCCNC(=O)c1cc(Cl)ccc1-n1c(=O)[nH]c2ccc(Cl)cc2c1=O` [Compound 3q, N-Butyl-5-chloro-2-(6-chloro-2,4-dioxo-1,2-dihydroquinazolin-3(4H)-yl)benzamide] were 28.7 ± 1.38 µM, 8.51 ± 0.2 µM, 9.37 ± 0.03 µM and 36.46 ± 0.1 µM.
Consider `CCNC(=O)c1ccccc1-n1c(=O)[nH]c2ccc(Cl)cc2c1=O` [Compound 3p, 2-(6-Chloro-2,4-dioxo-1,2-dihydroquinazolin-3(4H)-yl)-N-ethylbenzamide], for which the IC50 in assay [1] is 22.8 ± 0.71 µM; in assay [2] it was 33.9 ± 0.71 µM; in assay [3] it was 13.02 ± 0.03 µM; in assay [4], 31.67 ± 0.14 µM.
Taken in the same sequence, the figures for `CCCCNC(=O)c1cc(Cl)ccc1-n1c(=O)[nH]c2ccccc2c1=O` [Compound 3g, N-Butyl-5-chloro-2-(2,4-dioxo-1,2-dihydroquinazolin-3(4H)-yl)benzamide] were 30.4 ± 5.52 µM, 15.3 ± 0.78 µM, 18.65 ± 0.08 µM and 20.5 ± 0.91 µM.
Regarding `O=c1[nH]cc(F)c(=O)[nH]1` [Compound 5FU, 5-fluorouracil, reference compound], the IC50 in assay [1] was found to be 29.6 ± 1.64 µM; in assay [2], 23 ± 0.27 µM; in assay [3], 16.32 ± 0.02 µM; in assay [4] it was 7.55 ± 0.01 µM.
Taken in the same sequence, the figures for `O=C(Nc1ccc(F)cc1)c1ccccc1-n1c(=O)[nH]c2ccc(F)cc2c1=O` [Compound 3k, 2-(6-Fluoro-2,4-dioxo-1,2-dihydroquinazolin-3(4H)-yl)-N-(4-fluorophenyl)benzamide] were 17.2 ± 0.41 µM, 28.7 ± 0.92 µM, 11.59 ± 0.06 µM and 30 ± 0.42 µM.
Regarding `O=C(Nc1ccc(Br)cc1)c1ccccc1-n1c(=O)[nH]c2ccc(F)cc2c1=O` [Compound 3l, N-(4-Bromophenyl)-2-(6-fluoro-2,4-dioxo-1,2-dihydroquinazolin-3(4H)-yl)benzamide], the IC50 in assay [1] stood at 17.4 ± 0.18 µM; in assay [2] it was 7.77 ± 0.02 µM; in assay [5], 51.5 ± 2.74 µM; in assay [3] it was 12.63 ± 0.08 µM; in assay [4], 28.5 ± 0.31 µM.
Taken in the same sequence, the figures for `O=C(Nc1ccc(F)cc1)c1ccccc1-n1c(=O)[nH]c2ccc(Cl)cc2c1=O` [Compound 3o, 2-(6-Chloro-2,4-dioxo-1,2-dihydroquinazolin-3(4H)-yl)-N-(4-fluorophenyl)benzamide] were 26.3 ± 1.03 µM, 3.02 ± 0.06 µM, 74.5 ± 9.44 µM, 5.17 ± 0.07 µM and 16.03 ± 0.06 µM.
Regarding `COc1ccc(NC(=O)c2ccccc2-n2c(=O)[nH]c3ccccc3c2=O)cc1` [Compound 3b, 2-(2,4-dioxo-1,2-dihydroquinazolin-3(4H)-yl)-N-(4-methoxyphenyl)benzamide], the IC50 in assay [1] came to 19.5 ± 0.25 µM; in assay [2], 23.3 ± 0.52 µM; in assay [3] it was 11.56 ± 0.06 µM; in assay [4], 24.8 ± 0.7 µM.
In the same order, the values of `COc1ccc(NC(=O)c2ccccc2-n2c(=O)[nH]c3ccc(F)cc3c2=O)cc1` [Compound 3j, 2-(6-Fluoro-2,4-dioxo-1,2-dihydroquinazolin-3(4H)-yl)-N-(4-methoxyphenyl)benzamide] are 30.4 ± 1.35 µM, 8.74 ± 0.34 µM, 12.3 ± 0.17 µM and 34.3 ± 1.55 µM.
In the same order, the values of `O=C(Nc1ccccc1)c1ccccc1-n1c(=O)[nH]c2ccccc2c1=O` [Compound 3a, 2-(2,4-dioxo-1,2-dihydroquinazolin-3(4H)-yl)-N-phenylbenzamide] are 29.4 ± 0.45 µM, 8.73 ± 0.02 µM, 14.83 ± 0.13 µM and 39.51 ± 0.13 µM.
In the same order, the values of `O=C(Nc1ccccc1)c1ccccc1-n1c(=O)[nH]c2ccc([N+](=O)[O-])cc2c1=O` [Compound 3r, 2-(6-Nitro-2,4-dioxo-1,2-dihydroquinazolin-3(4H)-yl)-N-phenylbenzamide] are 16.7 ± 0.3 µM, 16 ± 0.51 µM, 15.59 ± 0.07 µM and 33.13 ± 0.12 µM.
As for `CCNC(=O)c1ccccc1-n1c(=O)[nH]c2ccc(F)cc2c1=O` [Compound 3m, N-Ethyl-2-(6-fluoro-2,4-dioxo-1,2-dihydroquinazolin-3(4H)-yl)benzamide], the IC50 in assay [1] stood at 26.3 ± 1.32 µM; in assay [2], 20.2 ± 0.31 µM; in assay [5], 88 ± 3.56 µM; in assay [3], 19.39 ± 0.14 µM; in assay [4], 41.4 ± 0.81 µM.
In the same order, the values of `O=C(Nc1ccc(Br)cc1)c1ccccc1-n1c(=O)[nH]c2ccccc2c1=O` [Compound 3e, N-(4-Bromophenyl)-2-(2,4-dioxo-1,2-dihydroquinazolin-3(4H)-yl)benzamide] are 11.7 ± 0.14 µM, 9.48 ± 0.05 µM, 69.4 ± 5.17 µM, 12.05 ± 0.02 µM and 14.67 ± 0.05 µM.

These data come from paper PMC9169238 (RSC Advances, 2022).
